High-throughput results deposited in PubChem by Sanford-Burnham Center for Chemical Genomics.
SENP6 block: SENP6 protease inhibitors, primary screen, biochemical, luminescence, uHTS | Sentrin-specific protease 6 (Homo sapiens), Q9GZR1 | Recombinant SENP6 catalytic domain, aminoluciferin luminescence | inhibition, % at 10 µM | 330,000 compounds, 1.8% hits | AID 2599, 2010;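 active = inhibition above about 50% at the single tested dose, limit read from the data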
SENP7 block: SENP7 protease inhibitors, primary screen, biochemical, luminescence, uHTS | Sentrin-specific protease 7 (Homo sapiens), Q9BQF6 | recombinant SENP7, Z-RLRGG-aminoluciferin luminescence, 40 min | inhibition, % at 5 µM | 330,000 compounds, 1.5% hits | AID 434973, 2010;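 active = inhibition above about 50% at the single test dose, limit read from the data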
Target sequence (Q9BQF6 706-1050 limits assumed): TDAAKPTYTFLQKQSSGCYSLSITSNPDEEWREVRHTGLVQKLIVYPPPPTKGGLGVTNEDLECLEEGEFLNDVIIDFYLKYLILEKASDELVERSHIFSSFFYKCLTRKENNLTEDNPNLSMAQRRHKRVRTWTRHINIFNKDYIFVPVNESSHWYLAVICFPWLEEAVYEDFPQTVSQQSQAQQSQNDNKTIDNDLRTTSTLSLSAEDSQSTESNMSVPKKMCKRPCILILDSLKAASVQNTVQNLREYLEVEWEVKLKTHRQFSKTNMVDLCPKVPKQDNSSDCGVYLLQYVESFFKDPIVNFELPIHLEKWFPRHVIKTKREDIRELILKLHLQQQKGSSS
SENP8 block-1: human SENP8 protease inhibitors, primary screen, biochemical, fluorescence, Nedd8 protein substrate, uHTS | AID 602440, 2012 | inhibition, % at 20 µM | Sentrin-specific protease 8 (Homo sapiens), Q96LD8 | 360,000 compounds, 0.64% hits | recombinant SENP8; in the data active = inhibition mostly above about 40%, no sharp cut-off; inactive = mostly below about 27%
SENP1 inh: human SENP1 catalytic domain inhibitors, primary screen, biochemical, FRET, uHTS; Sentrin-specific protease 1 (Homo sapiens), Q9P0U3; recombinant SENP1 catalytic domain, CyPet-SUMO1-YPet FRET cleavage; inhibition, % at 10 µM; 360,000 compounds, 0.21% hits;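 active = inhibition at least 30% at 10 µM, raw YFP signal under a set limit, fluorescence ratio 0.5 to 1.5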
Target sequence (Q9P0U3 419-644 limits assumed): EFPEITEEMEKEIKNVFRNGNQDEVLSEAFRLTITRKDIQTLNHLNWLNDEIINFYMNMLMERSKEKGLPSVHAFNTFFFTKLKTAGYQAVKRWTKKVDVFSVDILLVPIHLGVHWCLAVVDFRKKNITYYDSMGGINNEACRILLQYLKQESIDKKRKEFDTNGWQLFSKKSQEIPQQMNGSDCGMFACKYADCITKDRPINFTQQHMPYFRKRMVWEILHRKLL
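Assay system – human recombinant His6-tagged SENP1 catalytic domain enzyme · Input – SENP1 enzyme, 20 pM final · Buffer or medium – Tris pH 8 buffer plus EDTA, NaCl, BME, BSA, NP40, catalase · Schedule – 50 min reaction at room temperature · Technique – FRET read of cyan and yellow fluorescence · Control set – no-enzyme wells low, DMSO-plus-enzyme wells high control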
SENP8 block-2: SENP8 protease inhibitors, primary screen, biochemical, luminescence. Sentrin-specific protease 8 (Homo sapiens), Q96LD8. purified SENP8, Z-RLRGG-aminoluciferin cleavage. inhibition, % at 10 µM. 330,000 compounds, 1.2% hits; in the data active = inhibition above about 50%
Hits are given with their value; . = inactive; / = no result given. Rows were chosen to be rich in hits. Some 2.5% of all compounds tested hit in one or more screens of this group.

SMILES	SENP6 block	SENP7 block	SENP8 block-1	SENP1 inh	SENP8 block-2
O=C1NN(c2ccccc2)C(=O)/C1=C\c1cccc(OC(=O)c2cccs2)c1	.	.	44	.	.
O=C(Nc1ccc(S(=O)(=O)N2CCCCC2)cc1)c1ccc(CN2CCc3ccccc3C2)cc1	.	.	53	.	.
O=C(/C=C/Nc1ccc(F)c(F)c1)c1ccc(Br)cc1	.	67	.	.	.
C(=Nc1ccccc1)c1ccc[nH]1	/	/	.	.	/
O=[N+]([O-])c1ccc(N2CCN(S(=O)(=O)c3ccc(Cl)cc3)CC2)cc1NCc1cccnc1	.	.	.	.	.
Cc1nc2sc(-c3ccccc3)cc2c(=O)n1N	95	99	.	.	96
CCc1ccc(NC(=O)CSc2nnc(CNC(=O)c3ccco3)o2)cc1	.	.	.	.	.
COc1ccccc1NS(=O)(=O)c1cccc(NS(=O)(=O)c2ccc(Cl)c(C(=O)O)c2)c1	.	.	.	.	.
COC(=O)COc1ccc(NS(=O)(=O)c2cccc([N+](=O)[O-])c2)cc1	.	.	.	.	.
O=C(c1ccccc1)C1C(=O)c2ccccc2C1=O	.	.	46	.	.
O=C1c2cccc(NCCCNCCO)c2C(=O)c2cccc(NCCCNCCO)c21	/	/	57	.	/
Nc1ccc(N=Nc2ccccc2)c(N)n1	.	.	36	.	.
c1ccc(-c2cc3cc4c(cc3cn2)OCO4)cc1	86	90	.	.	80
COc1ccc(C(=O)c2coc3c2C(=O)C(=O)c2ccccc2-3)cc1	.	.	83	.	.
Cc1ccccc1C(=O)Nc1ccc(C(=O)N/N=C/c2ccc(O)c(Br)c2)cc1	.	.	.	.	.
CC(=O)Oc1cc(O)c2c(=O)c(OC(C)=O)c(-c3ccc(OC(C)=O)c(OC(C)=O)c3)oc2c1	.	.	40	51	.
O=C(NC1CCN(Cc2ccc(Cl)c(Cl)c2)CC1)c1ccccc1	.	.	.	.	.
COc1ccc(CNC(=O)CCS(=O)(=O)c2ccc3c(c2)NC(=O)CS3)cc1	.	.	.	.	.
CC/C(=N\NS(C)(=O)=O)c1ccccc1	.	.	/	/	.
Cc1ccc(S(=O)(=O)/N=C2\C(=O)c3ccccc3C([O-])=C2n2cc[n+](CCC(C)C)c2)cc1	.	.	84	.	.
COCCOCCn1c(/C=C/c2ccccc2)nc2ccccc21	74	.	.	.	61
CN(CC(=O)Nc1ccccc1Cl)C(=O)CSc1nncn1C	.	.	.	.	.
CCn1cc(-c2ccnc3cc(C(=O)O)nn23)c(C)n1	.	.	.	.	95
CC1CCCC(C)N1/N=C/c1ccc(O)c(O)c1 (stereo not given)	.	.	51	.	.
CC(=O)N1CC2([N+](=O)[O-])CN(C(C)=O)CC([N+](=O)[O-])(C1)C2(C)C	.	.	.	.	.
SMILES	SENP6 block	SENP7 block	SENP8 block-1	SENP1 inh	SENP8 block-2
NC(=S)N=Nc1c(O)[nH]c2c(Br)cc(Br)cc12	.	.	52	.	.
O=C1CCCCC(=O)[C@H](OC(=O)c2ccccc2)C[C@H](c2ccccc2)O1	/	/	.	.	/
Cc1cc(=O)[nH]c(-n2[nH]c(C)cc2=O)n1	.	.	.	.	.
O=C1CC(c2ccco2)Cc2nc(N3CCc4ccccc4C3)ncc21 (stereo not given)	.	.	.	31	.
Cc1ccc(CNS(=O)(=O)c2c(C(=O)N3CCCCC3)c(C)n(C)c2C)o1	.	.	.	.	.
CCOC(=O)C(C(=O)OCC)c1cc(Br)c2noc3c2c1C(=O)c1ccccc1-3	65	.	87	.	.
Cc1ccccc1/C=N/NC(=O)c1sccc1C	96	99	.	.	95
COc1ccc(-n2c(C)c([N+](=O)[O-])c3ccc(O)c(CN(C)C)c32)cc1	.	.	42	.	.
O=C(COC(=O)CSc1ccc([N+](=O)[O-])cc1)NCCC1=CCCCC1	.	.	.	.	.
N#Cc1ccccc1NC(=O)COC(=O)c1ccc2c(c1)OCO2	.	.	.	.	.
O=C(O)c1ccc(N=Nc2c(O)[nH]c3cc(Cl)ccc23)cc1	97	97	.	.	95
FC(F)(F)c1ccc2c(c1)C1C=CCC1C(c1ccncc1)N2 (stereo not given)	/	/	44	.	/
Cc1noc(C)c1C(=O)Nc1nc2ccccc2s1	97	98	.	.	94
O=C(NC(Cc1ccccc1)C(=O)O)/C(=C/c1cccc([N+](=O)[O-])c1)NC(=O)c1ccco1 (stereo not given)	.	.	.	.	.
O=C(c1cccn2c(=O)c3cc4ccccc4cc3nc12)N1CCN(c2ccccc2)CC1	.	70	/	/	.
Cc1ccccc1OCC(=O)NNC(=O)C1CC(=O)N(c2ccc3c(c2)OCCO3)C1 (stereo not given)	.	.	.	.	.
CN(C)CCCN(C(=O)c1ccc([N+](=O)[O-])s1)c1nc2cc3c(cc2s1)OCCO3	.	.	.	.	55
O=[N+]([O-])c1cc(Cl)cc(/C=N/n2cnnc2)c1O	.	.	47	.	.
CC1(C(=O)NCc2ccc(Cl)cc2)CCN1C(=O)c1cccc(F)c1 (stereo not given)	/	/	.	.	/
O=C1c2ccccc2-c2onc3ccc(Oc4ccccc4)c1c23	.	.	.	.	.
O=C(COc1ccccc1)c1ccccc1	/	/	.	.	/
Cc1cc(C)nc(SCc2csc(-c3ccccc3)n2)n1	60	.	.	.	.
O=C(COc1ccc(Cl)cc1Cl)NC(=S)Nc1ccccc1C(=O)O	64	.	/	/	59
COc1ccc(-n2cnc3cc([N+](=O)[O-])ccc32)cc1	/	/	.	.	/
COc1ccc(CC(=O)Nc2ccc(-c3cn4ccc(C)cc4n3)cc2)cc1	.	.	.	.	.
SMILES	SENP6 block	SENP7 block	SENP8 block-1	SENP1 inh	SENP8 block-2
COCCNc1nc2cc(-c3ccc(C)cc3)sc2c(=O)n1C	/	/	.	.	/
CCOc1cccc2cc(C(N)=O)c(=N)oc12	.	.	.	.	.
COC(=O)c1ccccc1NC(=O)COC(=O)c1ccccc1N=Nc1ccc(N(C)C)cc1	.	.	42	.	.
NC(=O)c1c(NC(=O)c2cccs2)sc2c1CCCCCC2	.	.	.	.	.
Cn1ccnc1Sc1cc(Cl)ccc1[N+](=O)[O-]	.	.	.	.	.
N#C/C(=N\Nc1ccc(S(=O)(=O)N2CCCCC2)cc1)C(N)=S	.	.	45	.	.
CN1CCN(C2CN(C3CCCCC3)S(=O)(=O)C2)CC1 (stereo not given)	/	/	.	.	/
